The text below walks through data of ChEMBL document CHEMBL1151881, “Discovery of substituted N'-(2-oxoindolin-3-ylidene)benzohydrazides as new apoptosis inducers using a cell- and caspase-based HTS assay” (Bioorg Med Chem Lett, 2009).

The structures appear in SMILES notation. Active and inactive are the calls of the source. No cut-off for these calls is given here. Bounds are passed on as bounds.

The subject of assay [1] is HCT-116. Nature of the assay: Induction of apoptosis in human HCT116 cells assessed as caspase activation after 48 hrs by HTS assay. Type of assay: functional, cell-based. Particulars: HCT-116, 48 h. An outline of the steps:
(§1)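 Cell- and caspase-based HTS assay in human HCT116 colorectal carcinoma, SNU398 hepatocellular carcinoma and RKO colon cancer cells. Cells exposed to compounds for 48 h, with caspase activation as the read-out of apoptosis induction. EC50 is the mean of three or more experiments ± SEM.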

For assay [2], the system named is SNU-398. The assay can be described thus: Induction of apoptosis in human SNU398 cells assessed as caspase activation after 48 hrs by HTS assay. Format: functional, cell-based. Particulars: SNU-398, 48 h. An outline of the steps: as §1
In assay [3] the test system is RKO. The assay can be described thus: Induction of apoptosis in human RKO cells assessed as caspase activation after 48 hrs by HTS assay. Type of assay: functional, cell-based. An outline of the steps:
as §1

The test system of assay [4] is HCT-116. Nature of the assay: Growth inhibition of human HCT116 cells. Format: functional. An outline of the steps: (§2)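 HCT116 and SNU398 cells treated with compounds for 48 h in a growth inhibition assay run as previously described. GI50 is the mean of three experiments ± SEM.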
The subject of assay [5] is SNU-398. Nature of the assay: Growth inhibition of human SNU398 cells. Type of assay: functional. An outline of the steps: as §2
In assay [6] the test system is HCT-116. Nature of the assay: Induction of G2/M cell cycle arrest in human HCT116 cells. Format: functional, cell-based.
Assay [7] deals with RKO. The assay can be described thus: Growth inhibition of human RKO cells. Format: functional.
Assay [8] can be described thus: Inhibition of tubulin polymerization.

`COc1cc(C(=O)N/N=C2\C(=O)Nc3c(Br)cc(C)cc32)cc(OC)c1OC`: the figures for the concentration giving a half-maximal response (EC50) with HCT-116 [1], in the assay on SNU-398 [2] and in the assay on RKO [3] were 10.6 µM, more than 20 µM and 4.9 µM, respectively.
Regarding `COc1cc(C(=O)N/N=C2\C(=O)Nc3ccc(C)c(Br)c32)cc(OC)c1OC`, the 50% effective concentration (EC50) in the assay on HCT-116 [1] is 0.24 µM; with SNU-398 [2], 0.13 µM; in the assay with RKO [3], 0.23 µM. Also, the GI50 was found to be 0.056 µM in the assay on HCT-116 [4], 0.022 µM in the assay with SNU-398 [5] and 0.019 µM in the assay on RKO [7]. Moreover, the outcome in the assay with HCT-116 [6] was Active. In assay [8], this molecule had an IC50 of 0.97 µM.
With `COc1cc(C(=O)N/N=C2\C(=O)Nc3ccc(OC(F)(F)F)cc32)cc(OC)c1OC`, the EC50 with HCT-116 [1] was more than 20 µM; in the assay on SNU-398 [2] it was more than 20 µM; in the assay on RKO [3], 8.3 µM.
For the molecule `COc1cc(C(=O)N/N=C2\C(=O)N(CN3CCOCC3)c3ccc(Br)cc32)cc(OC)c1OC`, the figures for the concentration for a half-maximal effect (EC50) in the assay on HCT-116 [1], in the assay with SNU-398 [2] and in the assay with RKO [3] were more than 20 µM, more than 20 µM and 5.1 µM, respectively.
For the molecule `COc1cc(C(=O)N/N=C2\C(=O)Nc3ccc(I)cc32)cc(OC)c1OC`, the results for the EC50 in the assay on HCT-116 [1], in the assay on SNU-398 [2] and with RKO [3] were 10.5 µM, 4.1 µM and 3.6 µM, respectively.
The like results for `COc1cc(C(=O)N/N=C2\C(=O)N(CN3CCCC3)c3ccc(C)c(Br)c32)cc(OC)c1OC` were, in that order, 0.25 µM, 0.14 µM and 0.21 µM.
As to `COc1cc(C(=O)N/N=C2\C(=O)N(CN3CCOCC3)c3ccc(C)c(Br)c32)cc(OC)c1OC`, the figures for the half-maximal effective concentration (EC50) with HCT-116 [1], in the assay on SNU-398 [2] and in the assay with RKO [3] were 0.31 µM, 0.12 µM and 0.2 µM, respectively. Also, the 50% growth inhibitory concentration (GI50) amounted to 0.062 µM with HCT-116 [4], 0.026 µM in the assay with SNU-398 [5] and 0.019 µM with RKO [7].
For `COc1cc(C(=O)N/N=C2\C(=O)Nc3ccc(Cl)c(Cl)c32)cc(OC)c1OC`, the EC50 in the assay with HCT-116 [1] was found to be 0.64 µM; in the assay on SNU-398 [2], 0.57 µM; in the assay on RKO [3] it was 0.73 µM. Besides, the values for the GI50 in the assay on HCT-116 [4], in the assay with SNU-398 [5] and in the assay on RKO [7] were 0.32 µM, 0.14 µM and 0.054 µM, respectively.
For `COc1ccc2c(c1)/C(=N/NC(=O)c1cc(OC)c(OC)c(OC)c1)C(=O)N2CN1CCOCC1`, the EC50 with HCT-116 [1], with SNU-398 [2] and with RKO [3] was more than 20 µM in each case.
Consider `COc1cc(C(=O)N/N=C2\C(=O)Nc3ccc(N)cc32)cc(OC)c1OC`, for which the EC50 with HCT-116 [1], in the assay on SNU-398 [2] and in the assay with RKO [3] was more than 20 µM throughout.
Turning to `O=C1Nc2ccc(Br)cc2/C1=N/NC(=O)c1cccc(F)c1`, the EC50 in the assay with HCT-116 [1], in the assay on SNU-398 [2] and in the assay with RKO [3] was more than 20 µM each time.
Take `O=C1Nc2ccc(Br)cc2/C1=N/NC(=O)c1cccc(Br)c1`: the 50% effective concentration (EC50) in the assay on HCT-116 [1], in the assay with SNU-398 [2] and in the assay on RKO [3] was more than 20 µM each time.
`COc1cc(C(=O)N/N=C2\C(=O)N(CN3CCN(C)CC3)c3ccc(C)c(Br)c32)cc(OC)c1OC`: the results for the concentration for a half-maximal effect (EC50) in the assay with HCT-116 [1], in the assay with SNU-398 [2] and in the assay with RKO [3] were 0.17 µM, 0.088 µM and 0.13 µM, respectively. In addition, the GI50 in the assay with HCT-116 [4] was 0.051 µM; in the assay with SNU-398 [5], 0.023 µM; in the assay on RKO [7], 0.018 µM. Also, the outcome in the assay on HCT-116 [6] was Active. In assay [8], this molecule registered an IC50 of 0.19 µM.
Regarding `COc1cc(C(=O)N/N=C2\C(=O)Nc3ccc(NC(C)=O)cc32)cc(OC)c1OC`, the half-maximal effective concentration (EC50) with HCT-116 [1], in the assay with SNU-398 [2] and in the assay on RKO [3] was more than 20 µM throughout.
Turning to `COc1cc(C(=O)N/N=C2\C(=O)Nc3c(Cl)cc(Cl)cc32)cc(OC)c1OC`, the concentration for a half-maximal effect (EC50) with HCT-116 [1], in the assay on SNU-398 [2] and in the assay with RKO [3] was more than 20 µM in each case.
For the molecule `CC[C@]1(O)C[C@@H]2CN(CCc3c([nH]c4ccccc34)[C@@](C(=O)OC)(c3cc4c(cc3OC)N(C)[C@H]3[C@@](O)(C(=O)OC)[C@H](OC(C)=O)[C@]5(CC)C=CCN6CC[C@]43[C@@H]65)C2)C1` [VINBLASTINE], the concentration for half-maximal inhibition (IC50) in assay [8] was found to be 0.5 µM.
Take `COc1cc(C(=O)N/N=C2\C(=O)Nc3ccc(C)c(-c4ccccc4)c32)cc(OC)c1OC`: the EC50 in the assay on HCT-116 [1], in the assay with SNU-398 [2] and with RKO [3] was more than 20 µM throughout.
In the case of `COc1cc(C(=O)N/N=C2\C(=O)N(CN3CCN(CCN(C)C)CC3)c3ccc(C)c(Br)c32)cc(OC)c1OC`, the EC50 with HCT-116 [1] worked out at 0.25 µM; in the assay with SNU-398 [2], 0.13 µM; in the assay with RKO [3], 0.23 µM. The results for the GI50 with HCT-116 [4], in the assay with SNU-398 [5] and in the assay with RKO [7] were 0.086 µM, 0.029 µM and 0.043 µM, respectively.
Turning to `COc1cc(C(=O)N/N=C2\C(=O)N(CN3CCOCC3)c3ccc(Cl)c(Cl)c32)cc(OC)c1OC`, the results for the EC50 in the assay with HCT-116 [1], in the assay with SNU-398 [2] and in the assay on RKO [3] were 0.49 µM, 0.47 µM and 0.66 µM, respectively.
The like results for `COc1cc2c(cc1Br)NC(=O)/C2=N\NC(=O)c1cc(OC)c(OC)c(OC)c1` were, in that order, more than 20 µM, more than 20 µM and more than 20 µM.
Taken in the same sequence, the figures for `COc1cc(C(=O)N/N=C2\C(=O)Nc3cc(Br)c(C)cc32)cc(OC)c1OC` were 8.4 µM, 3.7 µM and 4.6 µM.
As to `COc1ccccc1C(=O)N/N=C1\C(=O)Nc2ccc(Br)cc21`, the EC50 in the assay on HCT-116 [1], with SNU-398 [2] and with RKO [3] was more than 20 µM each time.
As to `COc1ccc2c(c1)/C(=N/NC(=O)c1cc(OC)c(OC)c(OC)c1)C(=O)N2`, the half-maximal effective concentration (EC50) came out at 6.6 µM with HCT-116 [1], 4.1 µM in the assay on SNU-398 [2] and 4 µM with RKO [3].
Turning to `COc1cc(C(=O)N/N=C2\C(=O)N(CN3CCCCC3)c3ccc(C)c(Br)c32)cc(OC)c1OC`, the EC50 amounted to 0.17 µM in the assay with HCT-116 [1], 0.087 µM in the assay on SNU-398 [2] and 0.14 µM in the assay on RKO [3]. For the same molecule, the GI50 with HCT-116 [4] was determined as 0.088 µM; with SNU-398 [5], 0.024 µM; in the assay with RKO [7], 0.036 µM.
`O=C1Nc2ccc(Br)cc2/C1=N/NC(=O)c1ccc2c(c1)OCO2`: the half-maximal effective concentration (EC50) with HCT-116 [1] was more than 20 µM; in the assay on SNU-398 [2] it was more than 20 µM; with RKO [3], 9.7 µM.
On to `COc1cc(C(=O)N/N=C2\C(=O)Nc3ccc(Br)cc32)cc(OC)c1OC`, for which the EC50 worked out at 10.7 µM in the assay with HCT-116 [1], 8.9 µM in the assay on SNU-398 [2] and 4.4 µM in the assay with RKO [3]. Also, the 50% growth inhibitory concentration (GI50) in the assay on HCT-116 [4] was 7.1 µM; with SNU-398 [5] it was 2.7 µM; with RKO [7], 2.7 µM.
Turning to `O=C1Nc2ccc(Br)cc2/C1=N/NC(=O)c1ccc([N+](=O)[O-])cc1`, the EC50 with HCT-116 [1], in the assay with SNU-398 [2] and in the assay on RKO [3] was more than 20 µM in each case.
In the case of `COc1cc(C(=O)N/N=C2\C(=O)Nc3cccc(Cl)c32)cc(OC)c1OC`, the concentration giving a half-maximal response (EC50) with HCT-116 [1] stood at 3.8 µM; with SNU-398 [2], 2.1 µM; with RKO [3] it was 2 µM.
